We go through 16 compounds from ChEMBL document CHEMBL4431336, “Ligand-based virtual screen for the discovery of novel M5 inhibitor chemotypes” (Bioorg Med Chem Lett, 2016).

Calls of active or inactive are those of the source. The calls are words filed in the database; no cut-off is given here.

The target in assay [1] is T1, Muscarinic acetylcholine receptor M5 (Homo sapiens, UniProt P08912).
T1 sequence (P08912 whole entry): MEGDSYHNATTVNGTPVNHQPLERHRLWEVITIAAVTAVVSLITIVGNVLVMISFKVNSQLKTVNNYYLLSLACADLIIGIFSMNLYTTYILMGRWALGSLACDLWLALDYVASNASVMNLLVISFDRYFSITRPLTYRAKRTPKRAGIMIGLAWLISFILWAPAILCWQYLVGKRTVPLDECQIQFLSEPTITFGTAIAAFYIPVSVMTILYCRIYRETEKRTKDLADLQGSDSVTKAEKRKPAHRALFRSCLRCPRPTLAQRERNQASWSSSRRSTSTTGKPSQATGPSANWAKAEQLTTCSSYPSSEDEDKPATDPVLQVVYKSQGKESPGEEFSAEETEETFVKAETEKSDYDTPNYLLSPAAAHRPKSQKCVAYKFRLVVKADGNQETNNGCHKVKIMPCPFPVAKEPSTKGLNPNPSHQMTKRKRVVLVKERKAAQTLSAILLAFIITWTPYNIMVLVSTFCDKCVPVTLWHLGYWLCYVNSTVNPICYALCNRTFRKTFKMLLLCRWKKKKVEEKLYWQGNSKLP
The experiment in a line: Antagonist activity at human muscarinic M5 receptor assessed as inhibition of acetylcholine-induced calcium response. The format is functional. In short, it runs like this: (§1)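 Concentration–response curves (10-point) run in cells expressing human M1, M2, M3, M4 or M5 receptors, n=3. IC50 comes from the curves, with pIC50 also reported. The residual ACh response at 30 μM is given as % ACh min (mean±SEM).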

Assay [2] addresses T2, Muscarinic acetylcholine receptor M5 (Homo sapiens) (UniProt P08912).
T2 sequence (whole entry): T1 sequence (P08912 whole entry)
Description: Antagonist activity at human muscarinic M5 receptor assessed as inhibition of acetylcholine-induced calcium response at 10 uM. It counts as functional. The gist of the method: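 Single-point functional assay in hM5 cells challenged with an EC80 of ACh, compound at 10 μM. Result is % inhibition, averaged from three determinations.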

Assay [3] deals with T2, Muscarinic acetylcholine receptor M5 (Homo sapiens). Description: Antagonist activity at human muscarinic M5 receptor assessed as inhibition of acetylcholine-induced calcium response at 30 uM. The format is functional. In short, it runs like this: as §1
In assay [4] the target is T3, Muscarinic acetylcholine receptor M1 (Homo sapiens, UniProt P11229).
T3 sequence (P11229 whole entry): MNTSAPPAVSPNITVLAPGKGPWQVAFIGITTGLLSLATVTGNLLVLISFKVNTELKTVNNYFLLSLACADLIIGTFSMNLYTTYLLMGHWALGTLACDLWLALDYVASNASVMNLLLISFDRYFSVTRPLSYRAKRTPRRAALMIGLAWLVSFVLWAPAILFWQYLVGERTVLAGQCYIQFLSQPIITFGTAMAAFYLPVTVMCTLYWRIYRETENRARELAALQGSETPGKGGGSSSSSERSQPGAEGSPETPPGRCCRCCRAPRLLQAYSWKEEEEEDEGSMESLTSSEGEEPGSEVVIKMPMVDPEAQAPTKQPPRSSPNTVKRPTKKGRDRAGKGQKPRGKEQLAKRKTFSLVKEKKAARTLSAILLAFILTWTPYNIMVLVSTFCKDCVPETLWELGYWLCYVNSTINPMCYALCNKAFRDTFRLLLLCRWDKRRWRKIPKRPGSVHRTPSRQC
Description: Antagonist activity at human muscarinic M1 receptor assessed as inhibition of acetylcholine-induced calcium response. It counts as functional. In short, it runs like this: as §1

For assay [5], the target named is T4, Muscarinic acetylcholine receptor M2 (Homo sapiens, UniProt P08172).
T4 sequence (P08172 whole entry): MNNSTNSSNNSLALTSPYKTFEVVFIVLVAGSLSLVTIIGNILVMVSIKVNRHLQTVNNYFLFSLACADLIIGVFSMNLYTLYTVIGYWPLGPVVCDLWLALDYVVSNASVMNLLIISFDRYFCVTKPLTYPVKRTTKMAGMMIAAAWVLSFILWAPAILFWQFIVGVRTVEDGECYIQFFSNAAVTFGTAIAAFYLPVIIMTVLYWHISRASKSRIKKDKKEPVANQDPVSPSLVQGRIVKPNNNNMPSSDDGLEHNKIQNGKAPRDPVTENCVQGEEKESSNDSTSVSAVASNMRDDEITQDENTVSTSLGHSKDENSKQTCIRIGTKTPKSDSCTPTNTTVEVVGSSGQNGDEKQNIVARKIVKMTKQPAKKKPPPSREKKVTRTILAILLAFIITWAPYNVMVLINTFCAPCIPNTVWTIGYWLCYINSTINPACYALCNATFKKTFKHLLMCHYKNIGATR
Description: Antagonist activity at human muscarinic M2 receptor assessed as inhibition of acetylcholine-induced calcium response. It counts as functional. The gist of the method:
as §1

In assay [6] the target is T5, Muscarinic acetylcholine receptor M3 (Homo sapiens, UniProt P20309). Description: Antagonist activity at human muscarinic M3 receptor assessed as inhibition of acetylcholine-induced calcium response. It counts as functional. In short, it runs like this:
as §1
Target sequence in this assay (P20309 whole entry): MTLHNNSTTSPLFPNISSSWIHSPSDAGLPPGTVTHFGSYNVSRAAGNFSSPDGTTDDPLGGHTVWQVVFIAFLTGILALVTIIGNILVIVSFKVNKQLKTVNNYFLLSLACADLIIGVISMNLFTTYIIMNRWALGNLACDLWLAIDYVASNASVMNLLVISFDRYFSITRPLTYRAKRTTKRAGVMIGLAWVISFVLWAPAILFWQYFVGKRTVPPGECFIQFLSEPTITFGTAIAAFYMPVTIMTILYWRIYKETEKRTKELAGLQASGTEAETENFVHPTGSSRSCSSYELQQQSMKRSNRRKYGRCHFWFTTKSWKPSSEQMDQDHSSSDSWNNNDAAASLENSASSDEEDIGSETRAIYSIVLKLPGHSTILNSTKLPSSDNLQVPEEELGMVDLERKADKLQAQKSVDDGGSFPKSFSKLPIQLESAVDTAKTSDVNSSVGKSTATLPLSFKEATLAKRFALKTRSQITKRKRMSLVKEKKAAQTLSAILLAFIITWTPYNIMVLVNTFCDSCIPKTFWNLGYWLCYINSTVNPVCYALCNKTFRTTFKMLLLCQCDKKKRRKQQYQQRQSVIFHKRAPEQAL

The target of assay [7] is T6, Muscarinic acetylcholine receptor M4 (Homo sapiens, UniProt P08173).
T6 sequence (P08173 whole entry): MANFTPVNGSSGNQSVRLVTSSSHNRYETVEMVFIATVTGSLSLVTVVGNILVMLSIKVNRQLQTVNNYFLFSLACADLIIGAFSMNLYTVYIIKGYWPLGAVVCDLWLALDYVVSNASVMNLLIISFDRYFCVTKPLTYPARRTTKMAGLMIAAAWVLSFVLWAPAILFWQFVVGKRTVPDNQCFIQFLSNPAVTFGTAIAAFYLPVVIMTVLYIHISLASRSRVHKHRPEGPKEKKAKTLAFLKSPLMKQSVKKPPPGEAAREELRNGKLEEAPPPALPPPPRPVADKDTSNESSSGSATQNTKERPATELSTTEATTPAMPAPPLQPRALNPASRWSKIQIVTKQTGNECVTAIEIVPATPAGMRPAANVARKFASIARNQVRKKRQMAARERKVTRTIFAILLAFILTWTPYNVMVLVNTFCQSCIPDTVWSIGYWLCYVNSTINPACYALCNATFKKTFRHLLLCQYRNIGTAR
The experiment in a line: Antagonist activity at human muscarinic M4 receptor assessed as inhibition of acetylcholine-induced calcium response. It counts as functional. The gist of the method:
as §1

The target of assay [8] is T1, Muscarinic acetylcholine receptor M5. The experiment in a line: Displacement of [3H]NMS from human muscarinic M5 receptor. In short, it runs like this: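 Competition binding against [3H]-N-methylscopolamine in membranes prepared from cells expressing human M5, n=3.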
A general note: Displacement assays read how much labelled ligand stays bound in the presence of the test substance.

Assay [9] addresses T2, Muscarinic acetylcholine receptor M5 (Homo sapiens). Description: Antagonist activity at human muscarinic M5 receptor assessed as minimum acetylcholine-induced calcium response at 10 uM. It counts as functional. The arrangement: scale not given: the % may be the effect or the level left.
The target of assay [10] is T7, Muscarinic acetylcholine receptor M1 (Homo sapiens) (UniProt P11229).
T7 sequence (whole entry): T3 sequence (P11229 whole entry)
Description: Antagonist activity at human muscarinic M1 receptor assessed as minimum acetylcholine-induced calcium response at 30 uM. The format is functional. The arrangement: scale not given: the % may be the effect or the level left. The gist of the method:
as §1

For assay [11], the target named is T8, Muscarinic acetylcholine receptor M2 (Homo sapiens) (UniProt P08172).
T8 sequence (whole entry): T4 sequence (P08172 whole entry)
The experiment in a line: Antagonist activity at human muscarinic M2 receptor assessed as minimum acetylcholine-induced calcium response at 30 uM. The format is functional. On the set-up: scale not given: the % may be the effect or the level left. The gist of the method:
as §1

Assay [12] concerns the target T5, Muscarinic acetylcholine receptor M3. The experiment in a line: Antagonist activity at human muscarinic M3 receptor assessed as minimum acetylcholine-induced calcium response at 30 uM. It counts as functional. The arrangement: scale not given: the % may be the effect or the level left. In short, it runs like this:
as §1
Target sequence in this assay (P20309 whole entry, looked up): as the sequence (P20309 whole entry) above

Assay [13] deals with T9, Muscarinic acetylcholine receptor M4 (Homo sapiens) (UniProt P08173).
T9 sequence (whole entry): T6 sequence (P08173 whole entry)
The experiment in a line: Antagonist activity at human muscarinic M4 receptor assessed as minimum acetylcholine-induced calcium response at 30 uM. The arrangement: scale not given: the % may be the effect or the level left. It counts as functional. In short, it runs like this:
as §1

In assay [14] the target is T2, Muscarinic acetylcholine receptor M5 (Homo sapiens). The experiment in a line: Antagonist activity at human muscarinic M5 receptor assessed as minimum acetylcholine-induced calcium response at 30 uM. It counts as functional. The arrangement: scale not given: the % may be the effect or the level left. The gist of the method:
as §1

For the compound `O=S(=O)(c1cc(F)cc(F)c1)N1CCC2(CC1)OCCS2`, the IC50 in assay [1] (read-out: IC50) is > 10 µM. Further, in assay [2], the inhibition is 62%.

For `O=S(=O)(c1ccc(F)c(Cl)c1)N1CCC2(CC1)OCCS2`, in [1] (read-out: IC50), the IC50 is > 10 µM. Also, the inhibition in assay [2] was 83%.

Regarding `Cc1nn(C)c(C)c1S(=O)(=O)N1CCC2(CC1)SCCS2`, the IC50 in assay [1] (read-out: IC50) is > 10 µM. For the same compound, the inhibition in assay [2] was 86%.

In the case of `CCN(C(=O)Cn1cc(-c2ccccc2)c(N2CCOCC2)n1)c1cccc(C)c1`, in [1] (read-out: IC50), the IC50 was > 10 µM. The inhibition in [3] came to 40%.

Regarding `COc1ccc([C@@]23c4ccccc4C(=O)N2CCN3C(=O)c2cc(F)c(F)c(F)c2)cc1C`, the IC50 in [1] (read-out: IC50) is 0.246 µM; in assay [4], > 30 µM; in assay [5], > 30 µM; in assay [6], > 30 µM; in assay [7], > 30 µM.

As to `Cn1cc(S(=O)(=O)N2CCC3(CC2)OCCS3)cn1`, the IC50 in assay [1] (read-out: IC50) is > 10 µM. In assay [2], the inhibition came out at 27%.

For `Cc1nn(C)c(C)c1S(=O)(=O)N1CCC2(CCCO2)CC1`, the IC50 in assay [1] (read-out: IC50) is > 10 µM. Further, in [2], the inhibition came out at 37%.

As for `Cn1cnc(S(=O)(=O)N2CCC3(CC2)OCCS3)c1`, the inhibition entry in assay [2] was “inactive”.

As for `Cc1nn(C)cc1S(=O)(=O)N1CCC2(CC1)OCCS2`, in [2], the inhibition result is “inactive”.

Consider `Cc1c(S(=O)(=O)N2CCC3(CC2)OCCS3)cnn1C`, for which the IC50 in assay [1] (read-out: IC50) was > 10 µM. In addition, the inhibition in assay [2] is 83%.

Consider `Cc1nn(C)c(C)c1S(=O)(=O)N1CCC2(CC1)OCCS2`, for which the IC50 is 3.86 to 6.2 µM in [1] (read-out: IC50); 0.661 µM in [1] (read-out: pIC50 (converted)); > 10 µM in assay [4]; > 10 µM in assay [5]; > 10 µM in assay [6]; > 10 µM in assay [7]. The Imax in assay [2] is 50 to 88%. The Ki in [8] turned out to be 2.7 µM. In addition, the Activity is 12.6% in assay [9]; 61% in assay [10]; 37% in assay [11]; 55% in [12]; 55% in [13]; 16% in [14].

As for `Fc1cc(F)cc(-c2nnc(Cc3nc(-c4ccc5c(c4)OCO5)no3)o2)c1`, the IC50 in [1] (read-out: IC50) is 5.16 µM; in assay [4] it was 2.8 µM; in assay [5], 0.93 µM; in [7] it was > 10 µM. In addition, in assay [2], the Imax is 70%.

With `O=S(=O)(c1cc(F)c(F)c(F)c1)N1CCC2(CC1)OCCS2`, the IC50 in [1] (read-out: IC50) is > 10 µM. In assay [2], the inhibition was determined as 55%.

For the compound `Cc1noc(C)c1CCc1nnc2scc(-c3ccc(Cl)cc3)n12`, the IC50 in assay [1] (read-out: IC50) was > 10 µM. Further, the inhibition in assay [3] came out at 40%.

`Cc1nn(C)c(C)c1S(=O)(=O)N1CCC2(CC1)OCCO2`: the IC50 in assay [1] (read-out: IC50) was > 10 µM. The inhibition in assay [2] stood at 45%.

For `Cc1noc(C)c1S(=O)(=O)N1CCC2(CC1)OCCS2`, in [1] (read-out: IC50), the IC50 was > 10 µM. Further, in [2], the inhibition was determined as 40%.

Broadly, the inhibition is the share of the control response that was lost under treatment. Broadly, the Ki is the dissociation constant of the complex between target and ligand, obtained from inhibition or displacement.
